Results as given in ChEMBL document CHEMBL1158391, “Synthesis and antileishmanial activity of novel 2,4,6-trisubstituted pyrimidines and 1,3,5-triazines” (Eur J Med Chem, 2009).
Values after ≈ are worked out from the molar mass of the structure shown. Active and inactive are the calls of the source. The calls are words filed in the database; no cut-off is given here.

Legend:
Leishmania donovani [1] = assay: Antileishmanial activity against Leishmania donovani MHOM/IN/80/Dd8 promastigotes at 10 ug/ml after 72 hrs; assay type: functional
Summary of the method: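 Promastigotes were transfected with firefly luciferase and kept in medium 199 with 10% foetal calf serum, penicillin/streptomycin and G418. Late-log cells (5×10⁵/well) were exposed for 72 h to serial dilutions (1–10 range) in DMSO, with DMSO controls. Luminescence was read with Steady-Glo. % inhibition = (N − n)×100/N, using mean RLU of control (N) and treated (n) wells.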

Leishmania donovani [2] = assay: Antileishmanial activity against Leishmania donovani MHOM/IN/80/Dd8 amastigotes infected in mouse J774A.1 cells after 72 hrs; assay type: functional, organism-based; conditions: MHOM/IN/80/Dd8, J774.A1, 72 h
Summary of the method: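 J774A.1 macrophages (1.5×10⁴/well) were cultured in RPMI-1640 with 10% foetal calf serum at 37 °C in CO₂. After 24 h they were infected with stationary-phase luciferase-transfected promastigotes (2.25×10⁵/well), which transform into amastigotes. Test material (0.25–10 range) in complete medium was then applied for 72 h. Steady-Glo luminescence of treated wells was compared with untreated controls.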

[3] = Cytotoxicity against mouse J774A1 cells after 72 hrs by MTT assay; assay type: cell-based, J774.A1
Summary of the method: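 J774A.1 cells were kept in RPMI with 10% foetal calf serum and gentamycin. Cells (1×10⁴/well) were exposed to graded concentrations diluted from DMSO stocks for 72 h at 37 °C in humidified CO₂. MTT (5 mg/ml stock in PBS) was added for 2 h, and formazan was dissolved in DMSO and read at 544 nm. CC50 was the concentration giving 50% viability loss versus medium-only cells, estimated by template.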

[4] = (§1) Selectivity index, ratio of CC50 for mouse J774A1 cells to IC50 for Leishmania donovani MHOM/IN/80/Dd8 amastigotes; assay type: functional, J774.A1
Summary of the method: (§2)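 Ratio of J774A.1 CC50 (MTT, 72 h) to IC50 from the luciferase assay on intracellular amastigotes in J774A.1 macrophages (72 h exposure).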

Leishmania donovani [5] = assay: Antileishmanial activity against Leishmania donovani MHOM/IN/80/Dd8 amastigotes infected in golden hamster at 50 mg/kg, ip administered 5 times per day for 5 days; assay type: functional
Summary of the method: (§3)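 Golden hamsters infected with L. donovani MHOM/IN/80/Dd8 were randomized into groups by parasite burden, 4–6 animals per sample. Intraperitoneal dosing began 2 days after biopsy. Post-treatment biopsy was taken on day 7 after the last dose, and amastigotes were counted by Giemsa staining. Percentage inhibition was calculated from actual and initial counts in treated animals and the fold increase in untreated controls.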

Leishmania donovani [6] = assay: Antileishmanial activity against Leishmania donovani MHOM/IN/80/Dd8 promastigotes at […] after 72 hrs; assay type: functional, organism-based
J774.A1 = assay: as §1; assay type: functional; summary of the method: as §2
Leishmania donovani [7] = assay: Antileishmanial activity against Leishmania donovani MHOM/IN/80/Dd8 amastigotes infected in golden hamster at 40 mg/kg, ip administered 5 times per day for 5 days; assay type: functional, organism-based; design: dose 40 mg/kg; summary of the method: as §3
Leishmania donovani [8] = assay: Antileishmanial activity against Leishmania donovani MHOM/IN/80/Dd8 promastigotes at 0.5 ug/ml after 72 hrs; assay type: functional
Leishmania donovani [9] = assay: Antileishmanial activity against Leishmania donovani MHOM/IN/80/Dd8 amastigotes infected in golden hamster at 20 mg/kg, ip administered 5 times per day for 5 days; assay type: functional; conditions: route intraperitoneal; summary of the method: as §3

| Molecule | Activity (Leishmania donovani [1]) | IC50 (Leishmania donovani [2]) | CC50 at 72 h [3] | Ratio CC50/IC50 [4] | also measured |
| --- | --- | --- | --- | --- | --- |
| CCN(CC)CCNc1cc(-c2cc(OC)c(OC)c(OC)c2)nc(N)n1 | 95.1% | 5.12 µg/mL (≈ 13.6 µM) | 81.5 µg/mL (≈ 217 µM) | 15.92 | Activity (Leishmania donovani [5]; route intraperitoneal): 48.46% |
| COc1ccc(-c2cc(SC)nc(Nc3nc(NCCN4CCOCC4)nc(NCCN4CCOCC4)n3)n2)cc1OC | inactive | – | – | – | – |
| CCN(CC)CCNc1nc(NCCN(CC)CC)nc(Nc2nc(SC)cc(-c3cc(OC)c(OC)c(OC)c3)n2)n1 | inactive | – | – | – | – |
| CCCNc1nc(NCCC)nc(Nc2nc(SC)cc(-c3cc(OC)c(OC)c(OC)c3)n2)n1 | 86.7% | – | 1.46 µg/mL (≈ 2.92 µM) | – | – |
| COc1cc(-c2cc(N3CCOCC3)nc(N)n2)cc(OC)c1OC | 43.9% | – | – | – | – |
| CCCCNc1cc(-c2cc(OC)c(OC)c(OC)c2)nc(N)n1 | 84.4% | 4.99 µg/mL (≈ 15 µM) | 49.9 µg/mL (≈ 150 µM) | 10 | Activity (Leishmania donovani [5]; route intraperitoneal): 54.1% |
| COc1cc(-c2cc(NCCCN3CCOCC3)nc(N)n2)cc(OC)c1OC | 46.9% | – | – | – | – |
| COc1ccc(-c2cc(SC)nc(Nc3nc(N4CCN(C)CC4)nc(N4CCN(C)CC4)n3)n2)cc1OC | 99.8% | 0.89 µg/mL (≈ 1.61 µM) | 36.2 µg/mL (≈ 65.6 µM) | 40.71 | – |
| sodium stibogluconate | – | – | – | – | Activity (Leishmania donovani [6]): 40%; Ratio CC50/IC50 (J774.A1): 5.53; Activity (Leishmania donovani [5]): 48.5%; Activity (Leishmania donovani [7]): 92% |
| COc1cc(-c2cc(SC)nc(Nc3nc(NCCCN4CCOCC4)nc(NCCCN4CCOCC4)n3)n2)cc(OC)c1OC | 75.2% | – | – | – | – |
| CCN1CCN(c2nc(Nc3nc(SC)cc(-c4cc(OC)c(OC)c(OC)c4)n3)nc(N3CCN(CC)CC3)n2)CC1 | 100% | 4.56 µg/mL (≈ 7.47 µM) | 27.4 µg/mL (≈ 44.8 µM) | 6 | – |
| CCCNc1nc(NCCC)nc(Nc2nc(SC)cc(-c3ccc(OC)c(OC)c3)n2)n1 | 85.6% | 2.27 µg/mL (≈ 4.82 µM) | 14.3 µg/mL (≈ 30.5 µM) | 6.31 | – |
| COc1cc(-c2cc(N3CCCCC3)nc(N)n2)cc(OC)c1OC | 88% | 7.09 µg/mL (≈ 20.6 µM) | 10.4 µg/mL (≈ 30.3 µM) | 1.47 | – |
| COc1cc(-c2cc(NCCN3CCOCC3)nc(N)n2)cc(OC)c1OC | 68.5% | – | – | – | – |
| COc1cc(-c2cc(N3CCN(C)CC3)nc(N)n2)cc(OC)c1OC | 63.88% | – | – | – | – |
| COc1ccc(-c2cc(SC)nc(Nc3nc(NCCCN4CCOCC4)nc(NCCCN4CCOCC4)n3)n2)cc1OC | 35.2% | – | – | – | – |

| Molecule | Activity (Leishmania donovani [1]) | IC50 (Leishmania donovani [2]) | CC50 at 72 h [3] | Ratio CC50/IC50 [4] | also measured |
| --- | --- | --- | --- | --- | --- |
| COc1cc(-c2cc(SC)nc(Nc3nc(N4CCN(C)CC4)nc(N4CCN(C)CC4)n3)n2)cc(OC)c1OC | 99.5% | 1.34 µg/mL (≈ 2.3 µM) | 16.5 µg/mL (≈ 28.4 µM) | 12.34 | – |
| COc1ccc(-c2cc(SC)nc(Nc3nc(N4CCCCC4)nc(N4CCCCC4)n3)n2)cc1OC | 53.8% | – | – | – | – |
| COc1ccc(-c2cc(SC)nc(Nc3nc(N4CCOCC4)nc(N4CCOCC4)n3)n2)cc1OC | 90.5% | 9.68 µg/mL (≈ 18.4 µM) | 23.9 µg/mL (≈ 45.3 µM) | 2.46 | – |
| COc1ccc(-c2cc(SC)nc(Nc3nc(NC(C)(C)C)nc(NC(C)(C)C)n3)n2)cc1OC | inactive | – | – | – | – |
| CCN1CCN(c2nc(Nc3nc(SC)cc(-c4ccc(OC)c(OC)c4)n3)nc(N3CCN(CC)CC3)n2)CC1 | inactive | – | – | – | – |
| N=C(N)c1ccc(OCCCCCOc2ccc(C(=N)N)cc2)cc1 [PENTAMIDINE] | – | – | 31.3 µg/mL (≈ 92 µM) | – | Activity (Leishmania donovani [8]): 85%; Activity (Leishmania donovani [9]): 84.1% |
| COc1cc(-c2cc(SC)nc(Nc3nc(NC(C)C)nc(NC(C)C)n3)n2)cc(OC)c1OC | 94.5% | 1.04 µg/mL (≈ 2.08 µM) | 1.9 µg/mL (≈ 3.8 µM) | 1.82 | – |
| COc1cc(-c2cc(SC)nc(Nc3nc(N4CCCCC4)nc(N4CCCCC4)n3)n2)cc(OC)c1OC | 90.8% | 1.8 µg/mL (≈ 3.26 µM) | 51.7 µg/mL (≈ 93.5 µM) | 28.7 | Activity (Leishmania donovani [5]; route intraperitoneal): 56.58% |
| COc1ccc(-c2cc(SC)nc(Nc3nc(NC(C)C)nc(NC(C)C)n3)n2)cc1OC | inactive | – | – | – | – |
| COc1cc(-c2cc(SC)nc(Nc3nc(N4CCOCC4)nc(N4CCOCC4)n3)n2)cc(OC)c1OC | 80.8% | 7.02 µg/mL (≈ 12.6 µM) | 10.8 µg/mL (≈ 19.5 µM) | 1.54 | – |
| CCCCNc1nc(NCCCC)nc(Nc2nc(SC)cc(-c3cc(OC)c(OC)c(OC)c3)n2)n1 | 75.5% | – | – | – | – |
| CCCCNc1nc(NCCCC)nc(Nc2nc(SC)cc(-c3ccc(OC)c(OC)c3)n2)n1 | 78.6% | – | – | – | – |
| COc1cc(-c2cc(SC)nc(Nc3nc(NC(C)(C)C)nc(NC(C)(C)C)n3)n2)cc(OC)c1OC | 95.8% | 2.97 µg/mL (≈ 5.62 µM) | 9.8 µg/mL (≈ 18.5 µM) | 3.29 | – |
| COc1cc(-c2cc(SC)nc(Nc3nc(NCCN4CCOCC4)nc(NCCN4CCOCC4)n3)n2)cc(OC)c1OC | 42.5% | – | – | – | – |
| CCN(CC)CCNc1nc(NCCN(CC)CC)nc(Nc2nc(SC)cc(-c3ccc(OC)c(OC)c3)n2)n1 | 94.7% | 4.88 µg/mL (≈ 8.34 µM) | 42 µg/mL (≈ 71.8 µM) | 8.6 | – |
